# Measured values reported in the M2OR odorant receptor database.
# Molecular target: T1, OR1A1 (Homo sapiens) (UniProt Q9P1Q5)
# T1 sequence (whole entry): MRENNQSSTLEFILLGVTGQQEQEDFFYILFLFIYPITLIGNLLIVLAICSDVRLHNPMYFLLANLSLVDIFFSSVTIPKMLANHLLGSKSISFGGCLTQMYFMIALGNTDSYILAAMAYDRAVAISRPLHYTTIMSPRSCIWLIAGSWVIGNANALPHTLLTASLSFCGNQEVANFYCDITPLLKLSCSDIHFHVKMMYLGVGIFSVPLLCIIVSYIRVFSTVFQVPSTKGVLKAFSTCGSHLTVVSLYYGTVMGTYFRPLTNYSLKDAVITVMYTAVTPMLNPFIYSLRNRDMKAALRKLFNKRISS
# Conditions: stereoisomer not certain
# Procedure, shortened: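 Assay methods differ from source to source, frequently being transient luciferase assays in mammalian cell lines. For each receptor–molecule pair, the label responsive (active) applies when the original authors judged the measured signal statistically different from baseline, and non-responsive (inactive) applies otherwise.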
row,SMILES,odorant receptor agonist call
1,CC(=O)C=CC1=C(C)CCCC1(C)C,inactive
2,CCC(=O)C(C)S (stereo unspecified),inactive
3,CCc1cccc(O)c1,inactive
4,CCC(=O)C(C)=O,inactive
5,C=C(C)C1CC=C(C)C(O)C1 (stereo unspecified),active
6,CCCCCCCCCCO,active
7,CCC(=O)C1=NCCC1,inactive
8,CC=Cc1ccc(OC)cc1,active
9,CSCSC,inactive
10,CCC=CCCC=CCO,inactive
11,CCOC(=O)Cc1cccc(Br)c1,active
12,CCCCCC(=O)CC(C)=O,active
13,CC1(C)C2CC=C(C=O)C1C2 (stereo unspecified),inactive
14,CC(=O)OCCC(C)C,inactive
15,CCC(S)C(C)=O (stereo unspecified),inactive
16,Cc1cnccn1,inactive
17,COC(=O)C(C)C,inactive
18,CCCC(O)CC(=O)OCC (stereo unspecified),inactive

row,SMILES,odorant receptor agonist call
1,c1cnc2c(c1)ccc1cccnc12,inactive
2,CC(C)=CCCC(C)=CCCC(C)=CCO,inactive
3,CCCCCCCCC1CCC(=O)O1 (stereo unspecified),inactive
4,C=CC(=C)CCC=C(C)C,inactive
5,CC(C)CCO,inactive
6,CCCCCC=CC=O,inactive
7,CCOC(C)=O,inactive
8,O=C([O-])CCCCC(=O)[O-].[H+].[H+],inactive
9,Cc1cccc(C)c1O,inactive
10,CCOC(=O)c1ccccc1,inactive
11,CCC(C)c1nccnc1OC (stereo unspecified),inactive
12,CC(=O)O,inactive
13,CCC(C)COC(C)=O (stereo unspecified),inactive
14,CCCCC(=O)CC,active
15,CCOC(=O)C=Cc1ccccc1,inactive
16,CC(C)C12CCC(C)(CC1)O2,inactive
17,C=C1CCC2CC1C2(C)C (stereo unspecified),inactive
18,Cc1cccc(O)c1,inactive
